# Most compounds without a hit are left out; they make up all but 2.8% or so of the library.
# m5-HT2A agonist – mouse Htr2a agonists via beta-arrestin recruitment, primary screen, cell-based, luminescence | 5-hydroxytryptamine receptor 2A (Mus musculus), P35363 | 0.66% of 360,000 active | AID 624169, 2012 | activation, % at 7.6 µM | CHO-K1 mHTR2A beta-arrestin complementation; percent of 30 µM serotonin response;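 active means activation above a run cutoff, the mean activation of all tested compounds plus 3 SD, cut at about 14% in these data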;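 further: 0% = plate median of compound wells and 100% = 30 µM serotonin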
# EBI2 block – EBI2 receptor antagonists, beta-arrestin recruitment, primary screen, cell-based, luminescence, 7a,25-OHC stimulation, uHTS; G-protein coupled receptor 183 (Homo sapiens), P32249; 7a,25-OHC stimulated; inhibition, % at 5 µM; 0.81% of 360,000 active; AID 651636, 2012; in the data active means inhibition above about 38%;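 further: enzyme fragment complementation signal reports receptor beta-arrestin coupling in cells; 0% = agonist plus DMSO wells and 100% = wells without agonist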
# Target sequence (P32249 whole entry, looked up, the tested form may be a part): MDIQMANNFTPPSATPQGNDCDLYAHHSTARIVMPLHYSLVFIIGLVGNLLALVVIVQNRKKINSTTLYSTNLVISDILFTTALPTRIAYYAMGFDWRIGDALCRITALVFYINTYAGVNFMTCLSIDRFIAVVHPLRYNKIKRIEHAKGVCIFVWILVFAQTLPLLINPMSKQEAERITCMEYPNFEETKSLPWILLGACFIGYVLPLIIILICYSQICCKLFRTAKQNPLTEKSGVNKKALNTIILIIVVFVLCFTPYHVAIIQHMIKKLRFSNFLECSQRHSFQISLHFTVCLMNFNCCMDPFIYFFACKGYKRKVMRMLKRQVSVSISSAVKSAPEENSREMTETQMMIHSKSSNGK
# MC4R antagonist – MC4R antagonists of cAMP signaling, primary screen, cell-based, TR-FRET, antagonist arm of biased-ligand search; inhibition, % at 6.5 µM; 0.48% of 360,000 active; MC4R-expressing cells, MTII-stimulated cAMP, LANCE TR-FRET; Melanocortin receptor 4 (Homo sapiens), P32245;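 active means inhibition above its plate's cutoff, the mean of tested wells on that plate plus 3 SD, cut at about 29% in these data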;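 further: 0% = Melanotan II alone and 100% = Melanotan II plus saturating MCL0020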
#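 material = U2OS cells stably expressing human melanocortin 4 receptor (MC4R) | also added = Melanotan II challenge | dosing = single nominal compound dose of 6.5 µM | detection = TR-FRET with Eu-cAMP and labeled anti-cAMP, 671 nm | replication = singlicate | timing = compound 30 min, challenge 1 h, detection 1 h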
# MC4R barr agon – MC4R agonists recruiting beta-arrestin, primary screen, cell-based, luminescence, agonist arm of biased-ligand search; Melanocortin receptor 4 (Homo sapiens), P32245; U2OS MC4R beta-arrestin complementation; percent of melanotan II response, DMSO zero; activation, % at 8.9 µM; 0.98% of 360,000 active;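 active means activation above a per-plate cutoff, the mean activation of sample wells on that plate plus 3 SD, cut at about 8% in these data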
# MC4R barr conf – MC4R beta-arrestin agonists, retest, confirmation, cell-based, luminescence, U2OS; shares compounds with MC4R barr agon; U2OS MC4R beta-arrestin recruitment; scaled DMSO 0%, Melanotan II 100%; activation, % at 8.9 µM; 31% of 2,400 active;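 active means mean activation across replicates above the hit cutoff set in the earlier primary screen, cut at about 8% in these data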
# MOR DOR agonist – agonists of MOR-DOR heterodimerization, counter-screen for MC4R biased agonist project, cell-based, luminescence. activation, % at 9.2 µM. U2OS PathHunter beta-arrestin, beta-gal luminescence; percent of deltorphin B response, DMSO zero. 5.8% of 2,400 active. shares compounds with MC4R barr agon;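 active means mean activation across replicates exceeds the hit threshold derived in the earlier primary screen, cut at about 18% in these data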;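 further: 100% = deltorphin B at 0.9 µM final and 0% = DMSO alone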
# Starred values were filed as active, the others as inactive; nt = no result shown.
SMILES,m5-HT2A agonist,EBI2 block,MC4R antagonist,MC4R barr agon,MC4R barr conf,MOR DOR agonist
CCCS(=O)(=O)NC(=O)C1(C)CCN(C(=O)c2cc(-c3cccs3)oc2C)C1 (configuration not stated),2.7,1.8,8.0,0.7,nt,nt
Cn1c(Nc2ccc(Cl)cc2F)nc2cc(-c3ccccc3)sc2c1=O,5.3,4.9,3.3,2.6,nt,nt
O=C(OC1CCN(c2ccc([N+](=O)[O-])cc2)CC1)c1ccccc1,0.9,11.8,2.3,20.4*,1.9,6.0
N#Cc1ccccc1OCC(=O)NC(N)=O,-0.4,0.8,0.5,-2.5,nt,nt
Cc1cc(C)c(OCC(=O)Nc2ccc(NC(=O)c3ccco3)cc2)c([N+](=O)[O-])c1,2.7,14.6,3.9,12.6*,0.7,2.6
Cc1ccc2oc(-c3cccc(N)c3)nc2c1,-0.3,-5.3,8.8,-4.2,nt,nt
Cc1ccccc1-c1ccc2c(c1)O[C@H](CN(C)C(=O)C1CC1)[C@@H](C)CN([C@@H](C)CO)S2(=O)=O,-0.4,18.9,11.6,-0.3,nt,nt
CN(C)c1ccc(O)c2c1CC1CC3C(N(C)C)C(=O)C(C(N)=O)=C(O)[C@@]3(O)C(=O)C1=C2O (some centres not stated),1.3,-4.1,1.1,-0.8,nt,nt
CC(=O)c1ccc(Cc2ccc(C(C)=O)s2)s1,3.3,-3.4,-0.3,11.0*,11.8*,2.2
CC(OC(=O)CCN=C1NS(=O)(=O)c2ccccc21)C(=O)Nc1ccccc1F (configuration not stated),-2.0,-4.3,7.1,-1.7,nt,nt
O=[N+]([O-])c1ccc(NN=Cc2cccc3ccccc23)nc1,-0.4,3.5,-2.3,1.6,nt,nt
Cc1ccccc1C(=O)NNC(=O)Cc1ccccc1,7.1,-9.1,5.6,-0.9,nt,nt
Cc1cc(C)cc(OCc2nnc(SCC(=O)N3CCN(c4ccccc4)CC3)o2)c1,-6.4,6.3,0.3,10.0*,4.0,12.0
Cn1nc(C(=O)Nc2cccc(C(=O)NC3CC3)c2)c2ccccc2c1=O,-0.5,-2.8,6.6,-1.5,nt,nt
COc1cc(NC(=O)c2ccc(-c3ccc(Br)cc3)o2)ccc1NC(=O)C(C)C,0.4,27.2,1.9,15.3*,6.0,4.1
CCCS(=O)(=O)NC(=O)C1(C)CCN(C(=O)c2ccccc2OC(F)(F)F)C1 (configuration not stated),3.6,-0.1,1.1,-0.7,nt,nt
CCSc1nnc(-c2ccc(Cl)cc2)c2ccccc12,-1.4,7.7,2.4,18.8*,-1.6,2.9
CC(C)(C)c1ccc(C(=O)O/N=C(\N)c2ccccc2)cc1,7.1,1.2,7.4,15.9*,8.4*,11.9
Cc1ccccc1N1CCN(S(=O)(=O)c2nnc(NC(=O)CC(C)C)s2)CC1,-0.7,5.6,-1.3,12.9*,1.1,6.1
Cc1cc(C)c(C)c(S(=O)(=O)N2CCC(C(=O)NCC(c3ccccc3)N(C)C)CC2)c1C (configuration not stated),-7.5,-7.3,4.8,-0.5,nt,nt
COC(=O)c1c(NC(=O)C(C)(C)C)sc2c1CCN(Cc1ccccc1)C2,-0.6,3.4,-9.1,11.4*,5.8,5.1
CCc1nc2c(OCc3ccccc3C)cccn2c1N(C)C(=O)c1ccc(C)cc1,-8.5,6.5,15.5,-0.7,nt,nt
NC(c1csc(NC(=O)Nc2cccc(Cl)c2)n1)C1CCCCC1 (configuration not stated),0.8,-0.1,-3.5,13.2*,20.0*,17.6
Cc1ccc(NC(=O)CCC(=O)OCC(=O)c2ccc(Oc3ccc([N+](=O)[O-])cc3)cc2)cc1,-1.8,6.3,-2.7,25.6*,-0.6,5.6

# Assay outcomes: PubChem, several laboratories
